T1: Solute carrier organic anion transporter family member 1C1 (Homo sapiens, UniProt Q9NYB5)
T1 sequence (Q9NYB5 whole entry): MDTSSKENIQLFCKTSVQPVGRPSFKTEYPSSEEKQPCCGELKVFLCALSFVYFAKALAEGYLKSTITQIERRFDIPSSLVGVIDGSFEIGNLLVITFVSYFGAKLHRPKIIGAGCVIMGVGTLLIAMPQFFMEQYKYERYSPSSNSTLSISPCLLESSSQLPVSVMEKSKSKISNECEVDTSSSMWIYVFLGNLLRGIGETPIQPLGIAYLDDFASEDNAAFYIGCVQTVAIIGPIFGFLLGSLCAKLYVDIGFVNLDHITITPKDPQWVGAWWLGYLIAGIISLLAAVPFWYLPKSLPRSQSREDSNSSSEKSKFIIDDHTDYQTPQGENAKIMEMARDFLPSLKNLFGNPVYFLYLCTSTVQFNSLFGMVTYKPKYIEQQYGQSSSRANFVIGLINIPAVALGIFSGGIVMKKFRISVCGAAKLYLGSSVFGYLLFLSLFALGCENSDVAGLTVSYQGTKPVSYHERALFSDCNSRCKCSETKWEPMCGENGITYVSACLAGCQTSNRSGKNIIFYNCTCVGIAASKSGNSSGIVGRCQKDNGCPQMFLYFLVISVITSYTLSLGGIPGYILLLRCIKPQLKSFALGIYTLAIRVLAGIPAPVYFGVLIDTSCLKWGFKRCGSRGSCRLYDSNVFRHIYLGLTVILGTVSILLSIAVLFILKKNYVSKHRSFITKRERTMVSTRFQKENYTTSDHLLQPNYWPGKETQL

T2: Solute carrier organic anion transporter family member 3A1 (Homo sapiens, UniProt Q9UIG8)
T2 sequence (Q9UIG8 whole entry): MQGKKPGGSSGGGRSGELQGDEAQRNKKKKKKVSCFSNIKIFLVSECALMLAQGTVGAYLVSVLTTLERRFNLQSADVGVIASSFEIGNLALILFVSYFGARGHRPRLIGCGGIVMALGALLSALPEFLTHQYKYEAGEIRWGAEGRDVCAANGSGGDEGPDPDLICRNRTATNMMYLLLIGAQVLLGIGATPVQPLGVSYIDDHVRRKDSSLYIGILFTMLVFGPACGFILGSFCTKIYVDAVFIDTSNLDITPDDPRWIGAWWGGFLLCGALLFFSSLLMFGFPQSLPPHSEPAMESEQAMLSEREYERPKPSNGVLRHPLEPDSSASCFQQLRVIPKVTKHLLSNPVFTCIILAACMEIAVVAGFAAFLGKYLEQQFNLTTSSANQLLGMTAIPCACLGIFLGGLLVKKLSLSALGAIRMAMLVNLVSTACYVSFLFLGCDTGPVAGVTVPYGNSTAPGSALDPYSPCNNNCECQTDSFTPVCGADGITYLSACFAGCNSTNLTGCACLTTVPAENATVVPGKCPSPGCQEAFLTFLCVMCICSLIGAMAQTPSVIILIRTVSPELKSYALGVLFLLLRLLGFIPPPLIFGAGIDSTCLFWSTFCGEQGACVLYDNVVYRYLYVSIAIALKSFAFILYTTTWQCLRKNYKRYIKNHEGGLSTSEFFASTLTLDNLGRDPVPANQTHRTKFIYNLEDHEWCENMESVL

T3: Solute carrier organic anion transporter family member 1A2 (Homo sapiens, UniProt P46721)
T3 sequence (P46721 whole entry): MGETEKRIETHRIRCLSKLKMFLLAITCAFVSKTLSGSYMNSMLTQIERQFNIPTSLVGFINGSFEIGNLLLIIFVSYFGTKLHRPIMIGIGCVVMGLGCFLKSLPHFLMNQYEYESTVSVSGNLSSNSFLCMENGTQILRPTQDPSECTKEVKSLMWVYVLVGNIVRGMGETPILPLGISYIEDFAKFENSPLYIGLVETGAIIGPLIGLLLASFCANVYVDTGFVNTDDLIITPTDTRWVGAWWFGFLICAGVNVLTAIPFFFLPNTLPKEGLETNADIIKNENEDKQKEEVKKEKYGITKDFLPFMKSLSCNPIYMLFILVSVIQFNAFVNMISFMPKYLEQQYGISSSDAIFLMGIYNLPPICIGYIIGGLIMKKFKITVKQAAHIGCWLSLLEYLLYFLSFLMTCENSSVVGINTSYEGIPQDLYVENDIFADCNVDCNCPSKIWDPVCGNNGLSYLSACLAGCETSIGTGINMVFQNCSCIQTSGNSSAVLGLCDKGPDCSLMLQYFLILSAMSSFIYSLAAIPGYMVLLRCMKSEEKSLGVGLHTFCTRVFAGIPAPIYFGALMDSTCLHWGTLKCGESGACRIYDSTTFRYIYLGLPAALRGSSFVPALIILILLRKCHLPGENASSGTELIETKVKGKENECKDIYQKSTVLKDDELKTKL

T4: Solute carrier organic anion transporter family member 2B1 (Homo sapiens, UniProt O94956)
T4 sequence (O94956 whole entry): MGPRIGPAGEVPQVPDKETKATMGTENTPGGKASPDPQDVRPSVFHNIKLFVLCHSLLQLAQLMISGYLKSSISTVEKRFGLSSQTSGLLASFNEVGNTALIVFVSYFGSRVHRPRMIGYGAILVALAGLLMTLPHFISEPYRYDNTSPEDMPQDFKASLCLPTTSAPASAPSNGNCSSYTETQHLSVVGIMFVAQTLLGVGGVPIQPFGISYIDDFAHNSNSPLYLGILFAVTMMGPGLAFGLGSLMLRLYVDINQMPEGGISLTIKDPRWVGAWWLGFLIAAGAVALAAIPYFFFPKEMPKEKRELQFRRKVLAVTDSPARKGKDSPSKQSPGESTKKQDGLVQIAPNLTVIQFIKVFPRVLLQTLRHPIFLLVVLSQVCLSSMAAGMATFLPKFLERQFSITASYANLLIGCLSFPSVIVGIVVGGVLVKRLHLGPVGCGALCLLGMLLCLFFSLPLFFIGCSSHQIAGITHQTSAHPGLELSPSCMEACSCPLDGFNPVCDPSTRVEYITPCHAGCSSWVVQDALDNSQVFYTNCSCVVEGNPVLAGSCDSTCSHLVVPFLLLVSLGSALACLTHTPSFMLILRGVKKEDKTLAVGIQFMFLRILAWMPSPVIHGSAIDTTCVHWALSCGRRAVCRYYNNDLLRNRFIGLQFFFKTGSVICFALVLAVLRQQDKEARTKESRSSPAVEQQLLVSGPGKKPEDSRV

T5: Solute carrier organic anion transporter family member 4A1 (Homo sapiens, UniProt Q96BD0)
T5 sequence (Q96BD0 whole entry): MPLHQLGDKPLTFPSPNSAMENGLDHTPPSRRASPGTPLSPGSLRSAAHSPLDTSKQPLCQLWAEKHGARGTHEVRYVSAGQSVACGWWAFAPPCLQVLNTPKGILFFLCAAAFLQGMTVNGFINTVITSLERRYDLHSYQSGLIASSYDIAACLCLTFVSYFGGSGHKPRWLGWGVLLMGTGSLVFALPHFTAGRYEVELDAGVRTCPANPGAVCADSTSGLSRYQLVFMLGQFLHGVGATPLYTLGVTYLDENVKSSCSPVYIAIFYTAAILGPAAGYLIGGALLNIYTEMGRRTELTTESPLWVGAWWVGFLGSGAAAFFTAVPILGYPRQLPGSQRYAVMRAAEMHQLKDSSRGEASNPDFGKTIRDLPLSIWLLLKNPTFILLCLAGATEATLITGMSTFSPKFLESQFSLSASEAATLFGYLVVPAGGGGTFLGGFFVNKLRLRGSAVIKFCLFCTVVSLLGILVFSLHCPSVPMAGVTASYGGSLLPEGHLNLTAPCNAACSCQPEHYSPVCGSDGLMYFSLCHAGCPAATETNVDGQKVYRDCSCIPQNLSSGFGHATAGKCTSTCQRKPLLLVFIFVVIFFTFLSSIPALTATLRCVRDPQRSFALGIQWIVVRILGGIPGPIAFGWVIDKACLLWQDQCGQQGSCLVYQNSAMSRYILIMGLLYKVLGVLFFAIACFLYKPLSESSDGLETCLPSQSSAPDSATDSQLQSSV


Experiments:
[1] = biological target: T1, Solute carrier organic anion transporter family member 1C1; assay: (§1) TP_TRANSPORTER: uptake in Xenopus laevis oocytes; assay type: functional, cell-based; settings: oocyte
How it was run: (§2)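 Oocytes were injected with 5 ng of cRNA for human OATP1A2, 1C1, 2B1, 3A1 or 4A1, or with water, then cultured 3 days. Radioactivity was counted by scintillation, water-injected uptake was subtracted, and Km came from nonlinear regression of 12–15 oocytes.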

[2] = biological target: T2, Solute carrier organic anion transporter family member 3A1; assay: as §1; assay type: functional, cell-based; settings: oocyte; how it was run: as §2
[3] = biological target: T3, Solute carrier organic anion transporter family member 1A2; assay: as §1; assay type: functional, cell-based, Oocyte; how it was run: as §2
[4] = biological target: T4, Solute carrier organic anion transporter family member 2B1; assay: as §1; assay type: functional, cell-based; settings: oocyte; how it was run: as §2
[5] = biological target: T5, Solute carrier organic anion transporter family member 4A1; assay: as §1; assay type: functional, cell-based; settings: oocyte; how it was run: as §2
[6] = substrate: CCCCCCCC(=O)CC[C@@H]1[C@@H](C/C=C\CCCC(=O)O)[C@@H](O)C[C@H]1O; assay: as §1; assay type: functional, cell-based, Oocyte; how it was run: as §2

Molecule	Activity [1]	Activity [2]	Km ([3]; Xenopus laevis oocytes)	Activity [4]	Activity [5]	Activity ([3]; oocyte)	Km [6]
Solute carrier organic anion transporter family member 4A1 (Homo sapiens) (protein) MPLHQLGDKPLTFPSPNSAMENGLDHTPPSRRASPGTPLSPGSLRSAAHSPLDTSKQPLCQLWAEKHGARGTHEVRYVSAGQSVACGWWAFAPPCLQVLNTPKGILFFLCAAAFLQGMTVNGFINTVITSLERRYDLHSYQSGLIASSYDIAACLCLTFVSYFGGSGHKPRWLGWGVLLMGTGSLVFALPHFTAGRYEVELDAGVRTCPANPGAVCADSTSGLSRYQLVFMLGQFLHGVGATPLYTLGVTYLDENVKSSCSPVYIAIFYTAAILGPAAGYLIGGALLNIYTEMGRRTELTTESPLWVGAWWVGFLGSGAAAFFTAVPILGYPRQLPGSQRYAVMRAAEMHQLKDSSRGEASNPDFGKTIRDLPLSIWLLLKNPTFILLCLAGATEATLITGMSTFSPKFLESQFSLSASEAATLFGYLVVPAGGGGTFLGGFFVNKLRLRGSAVIKFCLFCTVVSLLGILVFSLHCPSVPMAGVTASYGGSLLPEGHLNLTAPCNAACSCQPEHYSPVCGSDGLMYFSLCHAGCPAATETNVDGQKVYRDCSCIPQNLSSGFGHATAGKCTSTCQRKPLLLVFIFVVIFFTFLSSIPALTATLRCVRDPQRSFALGIQWIVVRILGGIPGPIAFGWVIDKACLLWQDQCGQQGSCLVYQNSAMSRYILIMGLLYKVLGVLFFAIACFLYKPLSESSDGLETCLPSQSSAPDSATDSQLQSSV							132 µM
Solute carrier organic anion transporter family member 2B1 (Homo sapiens) (protein) MGPRIGPAGEVPQVPDKETKATMGTENTPGGKASPDPQDVRPSVFHNIKLFVLCHSLLQLAQLMISGYLKSSISTVEKRFGLSSQTSGLLASFNEVGNTALIVFVSYFGSRVHRPRMIGYGAILVALAGLLMTLPHFISEPYRYDNTSPEDMPQDFKASLCLPTTSAPASAPSNGNCSSYTETQHLSVVGIMFVAQTLLGVGGVPIQPFGISYIDDFAHNSNSPLYLGILFAVTMMGPGLAFGLGSLMLRLYVDINQMPEGGISLTIKDPRWVGAWWLGFLIAAGAVALAAIPYFFFPKEMPKEKRELQFRRKVLAVTDSPARKGKDSPSKQSPGESTKKQDGLVQIAPNLTVIQFIKVFPRVLLQTLRHPIFLLVVLSQVCLSSMAAGMATFLPKFLERQFSITASYANLLIGCLSFPSVIVGIVVGGVLVKRLHLGPVGCGALCLLGMLLCLFFSLPLFFIGCSSHQIAGITHQTSAHPGLELSPSCMEACSCPLDGFNPVCDPSTRVEYITPCHAGCSSWVVQDALDNSQVFYTNCSCVVEGNPVLAGSCDSTCSHLVVPFLLLVSLGSALACLTHTPSFMLILRGVKKEDKTLAVGIQFMFLRILAWMPSPVIHGSAIDTTCVHWALSCGRRAVCRYYNNDLLRNRFIGLQFFFKTGSVICFALVLAVLRQQDKEARTKESRSSPAVEQQLLVSGPGKKPEDSRV							91 µM

Now from value to molecule, other results behind:

Activity [1]	Activity [2]	Km ([3]; Xenopus laevis oocytes)	Activity [4]	Activity [5]	Activity ([3]; oocyte)	Molecule	Km [6]
is not a substrate [(-)]	is not a substrate [(-)]	93 µM				CCCCCCCC(=O)CC[C@@H]1[C@@H](C/C=C\CCCC(=O)O)[C@@H](O)C[C@H]1O [UNOPROSTONE]	
is not a substrate [(-)]	is not a substrate [(-)]		is not a substrate [(-)]	is not a substrate [(-)]	is not a substrate [(-)]	CCCCCCCC(=O)CC[C@@H]1[C@@H](C/C=C\CCCC(=O)OC(C)C)[C@@H](O)C[C@H]1O [UNOPROSTONE ISOPROPYL]	

— ChEMBL document CHEMBL2073862, “Localization of organic anion transporting polypeptides in the rat and human ciliary body epithelium” (Exp Eye Res, 2005)
